Activity calls are given as the source filed them. The rule behind the calls is not given here.
Assays:
[1] = molecular target: Microtubule-associated protein tau (Homo sapiens) (UniProt P10636); assay: Inhibition of heparin-induced 4R tau (unknown origin) aggregation at 200 uM after 24 hrs by filter trap assay
Method in brief: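 Heparin-induced fibrillisation of 4R tau in PBS with 200 μM compound, 37 °C, 24 h. Fibrils diluted to 0.8 μM tau in 2% SDS, vacuum-filtered through membrane, washed twice with 2% SDS, probed with 4R tau-specific antibody, chemiluminescent dot detection and densitometry; 7 independent experiments.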

[2] = molecular target: Microtubule-associated protein tau (Homo sapiens) (UniProt P10636); assay: Inhibition of heparin-induced 4R tau (unknown origin) aggregation at 100 uM after 3 days by ThT fluorescence assay relative to control
Method in brief: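 20 μM 4R tau plus 5 μM heparin (avg MW 15 000) in 100 mM sodium acetate pH 7.0, ± 100 μM compound, incubated 3 days at 37 °C with 1 mM DTT added daily. ThT 12.5 μM then added, 1 h at room temperature. Spectra read with excitation 440 nm, emission 450–750 nm; intensity at emission maximum compared with tau alone.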

[3] = molecular target: Microtubule-associated protein tau (Homo sapiens) (UniProt P10636); assay: Induction of heparin-induced recombinant 4R tau (unknown origin) fibril oxidation at cysteine residues at 200 uM after 2 hrs by oregon green binding assay
Method in brief: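 Recombinant 4R tau (10 μM) fibrillised with 40 μM heparin in sodium acetate buffer pH 7, ± 200 μM compound, 37 °C, 2 h. Controls reduced with 1 mM DTT or oxidised with 20% v/v DMSO. Then labeled with Oregon green-iodoacetamide 30 min at room temperature, SDS-PAGE, fluorescence imaging. Band intensity normalized to Coomassie-stained total tau; 5 independent experiments.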

Microtubule-associated protein tau (Homo sapiens), sequence (P10636 whole entry): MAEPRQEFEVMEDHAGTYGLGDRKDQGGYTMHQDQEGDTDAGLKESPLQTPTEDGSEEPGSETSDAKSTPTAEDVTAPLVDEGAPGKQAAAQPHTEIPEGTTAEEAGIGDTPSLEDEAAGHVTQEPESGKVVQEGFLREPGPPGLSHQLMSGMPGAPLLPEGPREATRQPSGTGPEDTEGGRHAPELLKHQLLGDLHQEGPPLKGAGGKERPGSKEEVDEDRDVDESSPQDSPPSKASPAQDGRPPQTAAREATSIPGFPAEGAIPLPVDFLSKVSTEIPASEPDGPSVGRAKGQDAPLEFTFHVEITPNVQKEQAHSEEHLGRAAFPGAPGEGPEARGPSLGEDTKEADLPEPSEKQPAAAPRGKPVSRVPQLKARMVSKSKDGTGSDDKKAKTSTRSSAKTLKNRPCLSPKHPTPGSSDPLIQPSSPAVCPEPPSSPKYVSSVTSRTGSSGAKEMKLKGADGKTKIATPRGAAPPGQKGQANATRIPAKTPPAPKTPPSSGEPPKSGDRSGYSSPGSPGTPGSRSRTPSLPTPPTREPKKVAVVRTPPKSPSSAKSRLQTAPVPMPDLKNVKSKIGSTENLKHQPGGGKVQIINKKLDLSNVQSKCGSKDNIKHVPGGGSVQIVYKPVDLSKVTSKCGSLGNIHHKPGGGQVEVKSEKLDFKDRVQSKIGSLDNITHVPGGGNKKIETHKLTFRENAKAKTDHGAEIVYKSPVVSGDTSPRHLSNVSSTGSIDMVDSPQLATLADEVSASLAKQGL

Row | inhibition [1] | inhibition [2] [%] | Activity [3] | SMILES
1 | Active | 30 | Active | Nc1scc(/C(=N/O)C(=O)NC2CC2)c1C(=O)NC12CC3CC(CC(C3)C1)C2
2 | Active | 33 | inactive | C=CCO/N=C(\C(=O)NC1CC1)c1csc(N)c1C(=O)Nc1ccc(F)cc1
3 | Active | – | Active | Nc1scc(/C(=N/O)C(=O)NC2CC2)c1C(=O)Nc1ccc(F)cc1
4 | Active | 51 | Active | Nc1scc2c(C(=O)NC3CC3)nn(-c3ccc(F)cc3)c(=O)c12

— ChEMBL document CHEMBL4261481, “Ring-opened aminothienopyridazines as novel tau aggregation inhibitors” (Medchemcomm, 2017)
